Source: ChEMBL document CHEMBL1121797, “Studies on chiral interactions of 1-(2,5-dimethoxy-4-methylphenyl)-2-aminopropane and the corresponding N-hydroxy metabolites with cytochrome P-450” (J Med Chem, 1981)
“And” between values parts separate entries of the source, which are not always exact repeats. Equal values may be shown once.

Tests used:
[1] = Extent rates of formation of metabolic intermediate Cytochrome P-450 at compound concentration of 30 uM; type: ADME
Summary of the method: (§1)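 Rabbit liver microsomes at 2 mg protein/mL with 0.1 mM EDTA, 37 °C, substrate 30 μM. Complex formation started with 0.4 mM NADPH and followed by dual-wavelength absorbance, 457 vs 500 nm. Initial rate is the initial slope, ΔA×10^4 per nmol P-450 per min. Extent is the plateau absorbance. Lag is the time from NADPH addition to first 457-nm chromophore. Triplicate or single runs.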

Cytochrome P450 2C19 [2] = target: T1, Cytochrome P450 2C19 (Homo sapiens, UniProt P33261); assay: Initial rate of complex formation with20 uM compound; type: ADME, Oryctolagus cuniculus; settings: rabbit, 20 µM
T1 sequence (P33261 whole entry): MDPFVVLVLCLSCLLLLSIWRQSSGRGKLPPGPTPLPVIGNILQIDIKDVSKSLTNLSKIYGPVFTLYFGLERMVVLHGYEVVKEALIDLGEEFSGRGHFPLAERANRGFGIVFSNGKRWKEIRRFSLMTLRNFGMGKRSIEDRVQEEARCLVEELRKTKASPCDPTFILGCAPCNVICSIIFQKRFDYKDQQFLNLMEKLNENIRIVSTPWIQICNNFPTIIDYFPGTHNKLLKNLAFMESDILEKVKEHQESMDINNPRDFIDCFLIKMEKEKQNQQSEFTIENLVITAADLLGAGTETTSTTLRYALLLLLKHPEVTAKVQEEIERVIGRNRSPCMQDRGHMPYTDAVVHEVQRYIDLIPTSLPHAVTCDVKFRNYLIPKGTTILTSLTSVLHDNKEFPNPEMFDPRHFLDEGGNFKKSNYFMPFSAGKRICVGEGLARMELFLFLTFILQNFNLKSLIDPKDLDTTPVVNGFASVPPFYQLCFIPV

Cytochrome P450 2C19 [3] = target: T1, Cytochrome P450 2C19; assay: Percent inhibition of formation of metabolic intermediate complex between Cytochrome P450 and compound 1a (30 uM) initially, following incubation at compound concentration of 20 uM; type: ADME, Oryctolagus cuniculus; settings: rabbit, probe compound 1a (30 uM)
Cytochrome P450 2C19 [4] = target: T1, Cytochrome P450 2C19; assay: (§2) Extent of complex formation with 30 uM compound; type: ADME, Oryctolagus cuniculus; settings: rabbit
Cytochrome P450 2C19 [5] = target: T1, Cytochrome P450 2C19; assay: Percent inhibition of formation of metabolic intermediate complex between Cytochrome P450 and compound 1a (30 uM) initially, on pre-incubation with compound concentration of 15 uM; type: ADME, Oryctolagus cuniculus; settings: rabbit, probe compound 1a (30 uM)
Summary of the method: (§3)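 Inverse cross-inhibition in NADPH-supplemented rabbit liver microsomes at 37 °C. Preincubation with racemic hydroxylamine at 0–30 μM, monitoring 457-nm complex formation. The amine was then added at 30 μM, or racemic hydroxylamine at 30 μM. Initial rate and plateau extent were taken from ΔA457–500 nm tracings. Percent inhibition is relative to incubation in fresh microsomes.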

[6] = Lag time between the addition of compound (30 uM) and the first appearance of chromophore; type: ADME; summary of the method: as §1
Cytochrome P450 2C19 [7] = target: T1, Cytochrome P450 2C19; assay: Percent inhibition of formation of metabolic intermediate complex between Cytochrome P450 and compound 1a (30 uM) on extent, following incubation at compound concentration of 0 uM; type: ADME, Oryctolagus cuniculus; settings: rabbit, probe compound 1a (30 uM)
Summary of the method: (§4)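 Hepatic microsomes came from male Dutch rabbits, fasted 24 h. They were diluted to 2 mg protein/mL in 50 mM Tris-Cl with 150 mM KCl, 10 mM MgSO4 and 0.1 mM EDTA, with NADPH added, at 37 °C. Microsomes were preincubated with racemic hydroxylamine 2, then 30 µM 1a or 30 µM racemic 2 was added. Complex formation was followed as ΔA457–500 nm, and inhibition of rate and extent (plateau) was calculated.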

Cytochrome P450 2C19 [8] = target: T1, Cytochrome P450 2C19; assay: (§5) Extent of complex formation with 5 uM compound; type: ADME, Oryctolagus cuniculus; settings: rabbit
Cytochrome P450 2C19 [9] = target: T1, Cytochrome P450 2C19; assay: Percent inhibition of formation of metabolic intermediate complex between Cytochrome P450 and compound 1a (30 uM) initially, following incubation at compound concentration of 30 uM; type: ADME, Oryctolagus cuniculus; settings: rabbit, probe compound 1a (30 uM); summary of the method: as §3
Cytochrome P450 2C19 [10] = target: T1, Cytochrome P450 2C19; assay: as §5; type: ADME, Oryctolagus cuniculus; settings: rabbit; remark: listed apart in the source
Cytochrome P450 2C19 [11] = target: T1, Cytochrome P450 2C19; assay: Percent inhibition of formation of metabolic intermediate complex between Cytochrome P450 and compound 1a (30 uM) on extent, on pre-incubation with compound concentration of 5 uM; type: ADME, Oryctolagus cuniculus; settings: rabbit, probe compound 1a (30 uM); summary of the method: as §4
Cytochrome P450 2C19 [12] = target: T1, Cytochrome P450 2C19; assay: Percent inhibition of formation of metabolic intermediate complex between Cytochrome P450 and compound 1a (30 uM) initially, on pre-incubation with compound concentration of 30 uM; type: ADME, Oryctolagus cuniculus; settings: rabbit, probe compound 1a (30 uM); summary of the method: as §3
Cytochrome P450 2C19 [13] = target: T1, Cytochrome P450 2C19; assay: as §2; type: ADME, Oryctolagus cuniculus; settings: rabbit; remark: listed apart in the source
Cytochrome P450 2C19 [14] = target: T1, Cytochrome P450 2C19; assay: Extent of complex formation without compound; type: ADME, Oryctolagus cuniculus; settings: rabbit; summary of the method: as §3
Cytochrome P450 2C19 [15] = target: T1, Cytochrome P450 2C19; assay: Percent inhibition of formation of metabolic intermediate complex between Cytochrome P450 and compound 1a (30 uM) on extent, on pre-incubation with compound concentration of 0 uM; type: ADME, Oryctolagus cuniculus; settings: rabbit, probe compound 1a (30 uM); summary of the method: as §4
Cytochrome P450 2C19 [16] = target: T1, Cytochrome P450 2C19; assay: (§6) Initial rate of complex formation with 30 uM compound; type: ADME, Oryctolagus cuniculus; settings: rabbit
Cytochrome P450 2C19 [17] = target: T1, Cytochrome P450 2C19; assay: (§7) Extent of complex formation with 20 uM compound; type: ADME, Oryctolagus cuniculus; settings: rabbit
Cytochrome P450 2C19 [18] = target: T1, Cytochrome P450 2C19; assay: Percent inhibition of formation of metabolic intermediate complex between Cytochrome P450 and compound 1a (30 uM) initially, following incubation at compound concentration of 5 uM; type: ADME, Oryctolagus cuniculus; settings: rabbit, probe compound 1a (30 uM); summary of the method: as §3
Cytochrome P450 2C19 [19] = target: T1, Cytochrome P450 2C19; assay: as §6; type: ADME, Oryctolagus cuniculus; settings: rabbit; remark: listed apart in the source
Cytochrome P450 2C19 [20] = target: T1, Cytochrome P450 2C19; assay: as §7; type: ADME, Oryctolagus cuniculus; settings: rabbit; remark: listed apart in the source
Cytochrome P450 2C19 [21] = target: T1, Cytochrome P450 2C19; assay: Percent inhibition of formation of metabolic intermediate complex between Cytochrome P450 and compound 1a (30 uM) on extent, on pre-incubation with compound concentration of 15 uM; type: ADME, Oryctolagus cuniculus; settings: rabbit, probe compound 1a (30 uM); summary of the method: as §4
Cytochrome P450 2C19 [22] = target: T1, Cytochrome P450 2C19; assay: Initial rate of complex formation with 15 uM compound; type: ADME, Oryctolagus cuniculus; settings: rabbit
Cytochrome P450 2C19 [23] = target: T1, Cytochrome P450 2C19; assay: Percent inhibition of formation of metabolic intermediate complex between Cytochrome P450 and compound 1a (30 uM) on extent, following incubation at compound concentration of 30 uM; type: ADME, Oryctolagus cuniculus; settings: rabbit, 30 µM

## COc1cc(C[C@@H](C)NO)c(OC)cc1C.COc1cc(C[C@H](C)NO)c(OC)cc1C
[1]
  Rate: 131
Cytochrome P450 2C19 [2]
  Initial_rate: 87 deltaA.10^4nmol-1.min-1
Cytochrome P450 2C19 [3]
  inhibition at 20 µM: 29%
Cytochrome P450 2C19 [4]
  Complex_formation: 139 deltaA.10^4nmol-1 and 135 deltaA.10^4nmol-1
Cytochrome P450 2C19 [5]
  inhibition at 15 µM: 100%
[6]
  Lag time: 0 s
Cytochrome P450 2C19 [7]
  inhibition at 0 uM: 30%
Cytochrome P450 2C19 [8]
  Complex_formation: 43 deltaA.10^4nmol-1 and 85 deltaA.10^4nmol-1
Cytochrome P450 2C19 [9]
  inhibition at 30 µM: 74%
Cytochrome P450 2C19 [10]
  Complex_formation: 39 deltaA.10^4nmol-1
Cytochrome P450 2C19 [11]
  inhibition at 5 µM: 43%
Cytochrome P450 2C19 [12]
  inhibition at 30 µM: 100%
Cytochrome P450 2C19 [13]
  Complex_formation: 27 deltaA.10^4nmol-1
Cytochrome P450 2C19 [14]
  Complex_formation: 76 deltaA.10^4nmol-1 and 95 deltaA.10^4nmol-1
Cytochrome P450 2C19 [15]
  inhibition at 0 uM: 0%
Cytochrome P450 2C19 [16]
  Initial_rate: 177 deltaA.10^4nmol-1.min-1 and 176 deltaA.10^4nmol-1.min-1
Cytochrome P450 2C19 [17]
  Complex_formation: 108 deltaA.10^4nmol-1
Cytochrome P450 2C19 [18]
  inhibition at 5 µM: 39%
Cytochrome P450 2C19 [19]
  Initial_rate: 5 deltaA.10^4nmol-1.min-1
Cytochrome P450 2C19 [20]
  Complex_formation: 109 deltaA.10^4nmol-1
Cytochrome P450 2C19 [21]
  inhibition at 15 µM: 100%
Cytochrome P450 2C19 [22]
  Initial_rate: 131 deltaA.10^4nmol-1.min-1
Cytochrome P450 2C19 [23]
  Inhibition: 66%
